Screens: PubChem BioAssay, Broad Institute
S100A4 MyoIIA: blocks human S100A4 binding to myosin IIA peptide. P26447. S100A4/TAMRA-MyoIIA peptide fluorescence polarization. inhibition, % at 10.7 µM. 0.14% of 360,000 active;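 active = mean inhibition of at least 70% across replicates, with every replicate also reaching that level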
Target sequence (P26447 whole entry, looked up): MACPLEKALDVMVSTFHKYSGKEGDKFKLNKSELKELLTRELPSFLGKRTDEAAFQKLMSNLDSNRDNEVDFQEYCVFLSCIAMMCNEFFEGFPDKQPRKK
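Material: S100A4 monomer protein / Buffer or medium: 50 mM HEPES pH 7.2, 10 mM CaCl2, 100 mM KCl / Times: 5 min incubation before reading / Benchmarks: neutral control DMSO, positive control TFP / Reagent: labelled myosin peptide probe, 5 nM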
ERAP1 HTS inh: inhibitors of human ERAP1 aminopeptidase | 0.15% of 340,000 active | Q9NZ08 | inhibition, % at 10.7 µM | recombinant ERAP1, Leu-AMC fluorescence, 60 min;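 active = mean replicate inhibition of at least 30%, or all replicates individually reaching that 30% level; inactive = mean below 30% and not every replicate reaching it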
C2C12 statin: protects C2C12 myotubes from simvastatin toxicity | 0.78% of 330,000 active | rescue of ATP level, % at 7.49 µM | ATP luminescence, 48 h; scaled: DMSO 0, geranylgeraniol control 100 | AID 602340;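 active = mean ATP rescue above about 67%, or every replicate alone reaching that limit, limit read from the data, passing the limit was not always enough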;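 also: myotubes were challenged with 10 µM simvastatin during compound exposure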
Rtt109 Vps75: blocks Candida albicans Rtt109/Vps75 acetyltransferase activity; purified Rtt109/Vps75, ThioGlo CoA-SH fluorescence, 4 h; inhibition, % at 34.9 µM; 0.16% of 330,000 active; Q5AAJ8; AID 540336;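 active = inhibition of at least 50% in every replicate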
PGC1a acetyl inh: PGC1a acetylation modulation, inhibitor mode; inhibition, % at 15.6 µM; 0.17% of 350,000 active; U2OS PGC1a acetylation, AlphaScreen anti-acetyl-lysine; with virally co-expressed GCN5 acetyltransferase; AID 651687;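 active = every replicate shows inhibition of at least 40%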
Hits are given with their value; - = inactive; . = no result shown; ! = not confirmed by another sample. The list is not random: actives were taken first. Their share in the collection is about 0.98%.

SMILES | S100A4 MyoIIA | ERAP1 HTS inh | C2C12 statin | Rtt109 Vps75 | PGC1a acetyl inh
O=c1c2cccnc2n(-c2ccccc2)n1Cc1ccc(Cl)cc1 | - | - | - | - | 101.0
O=C(O)/C=C/C(=O)Nc1ccc(S(=O)(=O)N2CCCC2)cc1 | - | . | . | 64 | .
CCN1CCN(c2ccc(S(=O)(=O)N3CCCCC3)cc2NC(=O)c2ccccc2)CC1 | - | 103 | - | - | .
Cc1nc(C(C)N(C)Cc2nc(-c3ccc4c(c3)OCO4)no2)c(C)s1 (stereo not drawn) | - | - | - | - | 97
C[C@H](O)C#Cc1cnc2c(c1)C(=O)N([C@@H](C)CO)C[C@@H](C)[C@@H](CN(C)Cc1ccc(-c3ccccc3)cc1)O2 | - | - | - | . | -
CCCNC(=O)Nc1ccc2c(c1)OC[C@H](C)N(C(=O)C1CC1)C[C@H](C)[C@H](OC)CN(C)C2=O | - | - | - | . | -
C/C(=N\OC(=O)NC(C)C)c1sc(-c2ccc(Cl)cc2)nc1C | . | . | 71 | - | -
C[C@@H]1CN([C@H](C)CO)C(=O)c2cc(-c3ccccc3F)cnc2O[C@@H]1CN(C)Cc1ccccc1F | - | - | - | . | -
CCCCCCCCCCCCCCCC[n+]1ccccc1 | - | 75 | - | 75! | -
COc1cc(-c2nc3ccc4ccccc4c3c3c2CCC3)cc(OC)c1O | . | . | . | - | .
CO[C@H]1CN(C)C(=O)c2ccc(NC(=O)Nc3ccccc3F)cc2OC[C@H](C)N(C(C)=O)C[C@@H]1C | - | - | - | . | -
C[C@@H]1CN([C@H](C)CO)C(=O)c2cc(-c3ccccc3F)cnc2O[C@H]1CN(C)C(=O)C1CC1 | - | - | - | . | -
CC(C)CC#Cc1ccc2c(c1)O[C@H](CN(C)Cc1cccc(F)c1)[C@H](C)CN([C@@H](C)CO)S2(=O)=O | - | - | . | . | -
CN(C(=O)c1ccc(N2CCCCC2)c([N+](=O)[O-])c1)C1(C)CCS(=O)(=O)C1 (stereo not drawn) | - | - | . | 53 | -
CCC(C)Sc1ccc([C@@H]2[C@@H]3C(=O)N(CC)C(=O)[C@@H]3[C@]3(C(=O)OC)CCCCN23)cc1OC (stereo partly drawn) | - | - | 138 | - | -
COc1cc(C)c(S(=O)(=O)n2ccc(C)n2)cc1C | . | . | 113 | - | -
COc1cccc(CNC(=O)C[C@H]2CC[C@@H](NC(C)=O)[C@H](CO)O2)c1 | - | - | - | . | -
COc1ccc(CN(C)C[C@H]2OCc3cn(nn3)CCCC(=O)N([C@@H](C)CO)C[C@H]2C)cc1 | - | - | - | . | -
CCS(=O)(=O)NCC[C@H]1CC[C@@H](NC(=O)Cc2ccccn2)[C@H](CO)O1 | - | - | - | . | -
Cc1cc(C)n(CC(O)COc2cccc(OCC(O)Cn3nc(C)cc3C)c2)n1 (stereo not drawn) | . | . | 91.0 | - | -
C[C@@H]1CN([C@@H](C)CO)S(=O)(=O)c2ccc(C3=CCCCC3)cc2O[C@@H]1CN(C)S(=O)(=O)c1cn(C)cn1 | - | - | - | . | -
CCn1c(C)[n+](CC)c2ccc(C(=O)N(C)c3ccccc3)cc21 | - | 71 | . | - | -
CC(C)(O)C#Cc1ccc([C@H]2[C@@H](CO)N3CCCCN(C(=O)c4ccc(F)cc4)C[C@H]23)cc1 | - | - | . | . | -
CCCNC(=O)N1CC(=O)N2[C@H](CO)[C@H](c3ccc(C#CCC4CCCC4)cc3)[C@@H]2C1 | - | - | . | . | -
COc1cccc(C#Cc2ccc3c(c2)[C@H]2[C@H](CCN2S(=O)(=O)c2cccc(OC)c2)[C@H](CO)N3)c1 | - | - | . | . | -
C=CCOc1ccc(/C(CC)=N/O)cc1OC | . | . | 117.4 | - | -
COc1cc(C(=O)Nc2ccc3c(c2)OCO3)ccc1-n1cnnn1 | . | . | - | - | -
COc1ccc(S(=O)(=O)N2CCN(Cc3cccc(Cl)c3)CC2)cc1 | . | . | 105 | - | -
